Laboratory results as given in ChEMBL document CHEMBL3758106, “Antitumor Activity of Americanin A Isolated from the Seeds of Phytolacca americana by Regulating the ATM/ATR Signaling Pathway and the Skp2-p27 Axis in Human Colon Cancer Cells” (J Nat Prod, 2015).
The source made the active and inactive calls. The rule behind the calls is not given here.

Assays:
[1] = tested on: HCT-116; assay: Induction of cell cycle arrest in human HCT116 cells assessed as accumulation at G0/G1 phase at 15 uM after 48 hrs by propidium iodide staining-based flow cytometric analysis in presence of RNase A (reference value: 54.3%); format: functional
[2] = tested on: HCT-116; assay: Induction of apoptosis in human HCT116 cells assessed as viable cells at 15 uM after 48 hrs by annexin V-FITC/propidium iodide staining-based flow cytometric analysis (reference value: 91.2%); format: functional; details: HCT-116, 48 h, read-out: Activity
[3] = tested on: HCT-116; assay: Induction of apoptosis in human HCT116 cells assessed as early apoptotic cells at 15 uM after 48 hrs by annexin V-FITC/propidium iodide staining-based flow cytometric analysis (reference value: 1.6%); format: functional
[4] = tested on: HCT-116; assay: Induction of apoptosis in human HCT116 cells assessed as viable cells at 30 uM after 48 hrs by annexin V-FITC/propidium iodide staining-based flow cytometric analysis (reference value: 91.2%); format: functional; details: HCT-116, 48 h, read-out: Activity
[5] = tested on: HCT-116; assay: Induction of reactive oxygen species in human HCT116 cells at 30 uM after 48 hrs by DCFH-DA staining-based flow cytometric analysis (reference value: 5.1%); format: functional
Procedure, shortened: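 HCT116 cells seeded overnight, then exposed to test compounds, alone or with NAC, for 48 h in complete medium. Loaded with 20 μM DCFH-DA for 30 min; intracellular ROS in 20 000 cells per group read by flow cytometry as histograms.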

[6] = tested on: HCT-116; assay: Induction of apoptosis in human HCT116 cells assessed as early apoptotic cells at 30 uM after 48 hrs by annexin V-FITC/propidium iodide staining-based flow cytometric analysis (reference value: 1.1%); format: functional
[7] = tested on: HCT-116; assay: Induction of apoptosis in human HCT116 cells assessed as early apoptotic cells at 30 uM after 48 hrs by annexin V-FITC/propidium iodide staining-based flow cytometric analysis in presence of NAC (reference value: 1.1%); format: functional
[8] = Antitumor activity against human HCT116 cells xenografted in nude mouse assessed as tumor growth inhibition at 10 mg/kg, ip administered 3 times per week measured on day 41; format: functional; details: HCT-116, ip, 984 h, read-out: TGI
Procedure, shortened: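 Nude mice given 2 × 10^6 HCT116 cells subcutaneously in flank; at ~120 mm3 randomised, six per group; ip dosing in 200 μL, test agent 5 or 10 mg/kg three times weekly, irinotecan 10 mg/kg once weekly; tumour volume measured twice weekly to day 41; body weight tracked for toxicity.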

[9] = tested on: Mus musculus; assay: Toxicity in nude mouse at 5 to 10 mg/kg, ip administered 3 times per week measured on day 41; format: organism-based; details: in vivo
Procedure, shortened: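 Nude mice implanted s.c. in the flank with 2 × 10^6 HCT116 cells. Once tumors reached about 120 mm3, mice were randomized, six per group, to vehicle or compound at 5 or 10 mg/kg ip (200 μL) three times weekly; irinotecan 10 mg/kg ip once weekly as reference. Body weight recorded twice weekly to assess toxicity; study ended day 41.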

[10] = tested on: HCT-116; assay: Induction of cell cycle arrest in human HCT116 cells assessed as accumulation at sub-G1 phase at 30 uM after 24 hrs by propidium iodide staining-based flow cytometric analysis in presence of RNase A (reference value: 1.5%); format: functional
[11] = Downregulation of cyclin B1 expression in human HCT116 cells at 7.5 to 30 uM after 24 hrs by Western blot analysis; format: functional, cell-based; details: HCT-116
Procedure, shortened: (§1)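 HCT116 cells exposed 24 h in complete medium; lysed in RIPA buffer (pH 8.0), protein by BCA, equal loads run on 8–13% SDS-PAGE, PVDF transfer, blocked in 5% BSA/TBST, primary antibodies overnight at 4 °C, HRP secondaries 2 h RT, ECL detection; β-actin as loading control.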

[12] = Antiproliferative activity against human HCT116 cells assessed as cell viability after 48 hrs by SRB assay; format: functional, cell-based; details: HCT-116, 48 h
Procedure, shortened: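 HCT116 cells in 96-well plates exposed 24, 48 or 72 h; TCA fixation, 0.4% SRB staining, dye solubilised in 10 mM Tris pH 10.0, absorbance at 515 nm; viability relative to solvent-treated control.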

[13] = Downregulation of phosphorylated ATM expression in human HCT116 cells at 30 uM after 1 hr by Western blot analysis; format: functional, cell-based; details: HCT-116, TDE = time-dependent effect
Procedure, shortened: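 HCT116 cells exposed for 1 h in complete medium; RIPA lysates quantified by BCA, equal protein separated on 8–13% SDS-PAGE, transferred to PVDF, probed with primary antibodies overnight at 4 °C and HRP secondaries, chemiluminescence read-out.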

[14] = target: Serine-protein kinase ATM/ATR (Homo sapiens) (UniProt Q13315+Q13535); assay: Activation of ATM/ATR in human HCT116 cells assessed as increase in Chk1 phosphorylation at S345 at 7.5 to 30 uM after 24 hrs by Western blot analysis; format: cell-based; details: HCT-116; procedure, shortened: as §1
[15] = Antiproliferative activity against p53-null human HCT116 cells assessed as cell viability after 72 hrs by SRB assay; format: functional, cell-based; details: HCT-116, 72 h
Procedure, shortened: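 p53 wild-type and p53-null HCT116 cells in 96-well plates treated 72 h; SRB assay (TCA fix, SRB stain, Tris pH 10.0 solubilisation, A515); viability vs solvent control, IC50 by nonlinear regression.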

[16] = tested on: MRC5; assay: Cytotoxicity against human MRC5 cells after 24 to 72 hrs by SRB assay; format: cell-based
Procedure, shortened: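 Cells grown in 96-well plates (RPMI 1640; MRC-5 in MEM, 10% FBS, antibiotics) with compound […]; fixed in 10% TCA 30 min at 4 °C, stained 0.4% SRB in 1% acetic acid 1 h, dye dissolved in 10 mM Tris pH 10.0, A515 read; viability as % of solvent control, IC50 by nonlinear regression; mean of three independent experiments.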

[17] = tested on: Mus musculus; assay: Upregulation of p27 in human HCT116 cells xenografted in nude mouse at 5 to 10 mg/kg, ip administered 3 times per week measured on day 41 by Western blot analysis; format: functional, organism-based; details: HCT-116
Procedure, shortened: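 HCT116 xenografts in nude mice dosed ip at 5 or 10 mg/kg three times weekly to day 41. Portions of the excised frozen tumors were thawed on ice, homogenized in complete lysis buffer, protein quantified by Bradford, and p21, p27 and Skp2 assessed by Western blot with β-actin as internal control.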

[18] = tested on: HCT-116; assay: Induction of cell cycle arrest in human HCT116 cells assessed as accumulation at G2/M phase at 7.5 uM after 24 hrs by propidium iodide staining-based flow cytometric analysis in presence of RNase A (reference value: 20.6%); format: functional
[19] = tested on: HCT-116; assay: Induction of cell cycle arrest in human HCT116 cells assessed as accumulation at sub-G1 phase at 7.5 uM after 24 hrs by propidium iodide staining-based flow cytometric analysis in presence of RNase A (reference value: 1.5%); format: functional
[20] = tested on: HCT-116; assay: Induction of cell cycle arrest in human HCT116 cells assessed as accumulation at S phase at 15 uM after 24 hrs by propidium iodide staining-based flow cytometric analysis in presence of RNase A (reference value: 13.4%); format: functional
[21] = tested on: HCT-116; assay: Induction of apoptosis in human HCT116 cells assessed as cleaved PARP level at 30 uM up to 48 hrs by Western blot analysis in presence of NAC

For `O=C/C=C/c1ccc2c(c1)O[C@@H](CO)[C@H](c1ccc(O)c(O)c1)O2` [AMERICANIN A], the Activity [1] was 23.4%, the viability at 15 µM [2] was 76.3% and the Activity [3] was 12.2%. For the same molecule, the viability at 30 µM [4] was 30.6%, the Activity [5] was 47.4% and the Activity [6] was 7%. For the same molecule, the Activity [7] was 2.7%, the inhibition in vivo at 10 mg/kg [8] was 55.7% and the Activity [9] was “Non-toxic”. For the same molecule, the Activity [10] was 4%, the Activity [11] was “Active” and the IC50 [12] was 9.6 µM. The Activity [13] was “tde”, the Activity [14] was “Dose-dependent effect” and the IC50 [15] was 7.8 µM. The IC50 [16] was over 100 µM, the Activity [17] was “Active” and the Activity [18] was 27.5%. For the same molecule, the Activity [19] was 1.9%, the Activity [20] was 17.9% and the Activity [21] was “inactive”.
